Results taken from ChEMBL document CHEMBL4406810, “Modifications on the Amino-3,5-dicyanopyridine Core To Obtain Multifaceted Adenosine Receptor Ligands with Antineuropathic Activity” (J Med Chem, 2019).
Calls of active or inactive are those of the source.

Experiments:
[1] = target: T1, Adenosine receptor A3 (Homo sapiens) (UniProt P0DMS8); assay: Displacement of [125I]ABMECA from human A3R expressed in CHO cell membranes at 1 uM measured after 120 mins by scintillation counting method relative to control
T1 sequence (whole entry): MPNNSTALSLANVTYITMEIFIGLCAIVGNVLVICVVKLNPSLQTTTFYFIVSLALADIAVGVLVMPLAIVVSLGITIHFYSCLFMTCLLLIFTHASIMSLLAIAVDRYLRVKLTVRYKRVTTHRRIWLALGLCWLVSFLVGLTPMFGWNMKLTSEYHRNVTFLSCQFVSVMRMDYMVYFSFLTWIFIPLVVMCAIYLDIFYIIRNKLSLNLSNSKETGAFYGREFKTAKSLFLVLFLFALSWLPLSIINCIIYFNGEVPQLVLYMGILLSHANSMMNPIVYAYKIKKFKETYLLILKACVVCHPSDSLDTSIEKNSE
In short: (§1)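 Nonspecific binding with 1 µM AB-MECA. GF/B filtration and counting. Ki via Cheng–Prusoff. Percent inhibition at 1 µM. Four experiments in triplicate.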

CHO = assay: Effect on cAMP level in wild-type CHO cells at 0.001 to 1 uM by alphascreen assay; type: functional, cell-based; details: Cricetulus griseus
In short: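 Compounds at 1 nM to 1 µM final concentrations. cAMP quantified with AlphaScreen kit. Four independent experiments, each in triplicate.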

[2] = target: T2, Adenosine receptor A2b (Homo sapiens) (UniProt P29275); assay: Agonist activity at human A2B expressed in CHO cells assessed as stimulation of cAMP production at 1 uM by alphascreen assay relative to NECA; type: functional, cell-based
T2 sequence (whole entry): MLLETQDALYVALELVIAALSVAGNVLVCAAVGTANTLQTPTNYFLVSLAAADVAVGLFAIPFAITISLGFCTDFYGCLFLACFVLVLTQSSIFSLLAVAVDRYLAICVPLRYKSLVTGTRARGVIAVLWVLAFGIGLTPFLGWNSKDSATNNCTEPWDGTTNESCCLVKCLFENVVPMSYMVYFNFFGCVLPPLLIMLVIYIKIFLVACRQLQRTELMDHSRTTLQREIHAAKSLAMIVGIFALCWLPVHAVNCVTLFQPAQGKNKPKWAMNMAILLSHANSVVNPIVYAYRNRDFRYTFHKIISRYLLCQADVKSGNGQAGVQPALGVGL
In short: (§2)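 Compounds tested alone at final 1 nM to 1 µM. cAMP measured by AlphaScreen. Efficacy taken at 1 µM relative to NECA 1 µM (=100%). Four independent experiments in triplicate.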

Adenosine receptor A2b = target: T3, Adenosine receptor A2b (Homo sapiens, UniProt P29275); assay: Agonist activity at human A2B expressed in CHO cells assessed as stimulation of cAMP production by alphascreen assay; type: functional, cell-based; in short: as §2
T3 sequence (P29275 whole entry): T2 sequence (whole entry)

Adenosine receptor A2a [3] = target: T4, Adenosine receptor A2a (Homo sapiens, UniProt P29274); assay: Displacement of [3H]ZM241385 from human A2AR expressed in CHO cell membranes at 1 uM measured after 60 mins by scintillation counting method relative to control
T4 sequence (P29274 whole entry): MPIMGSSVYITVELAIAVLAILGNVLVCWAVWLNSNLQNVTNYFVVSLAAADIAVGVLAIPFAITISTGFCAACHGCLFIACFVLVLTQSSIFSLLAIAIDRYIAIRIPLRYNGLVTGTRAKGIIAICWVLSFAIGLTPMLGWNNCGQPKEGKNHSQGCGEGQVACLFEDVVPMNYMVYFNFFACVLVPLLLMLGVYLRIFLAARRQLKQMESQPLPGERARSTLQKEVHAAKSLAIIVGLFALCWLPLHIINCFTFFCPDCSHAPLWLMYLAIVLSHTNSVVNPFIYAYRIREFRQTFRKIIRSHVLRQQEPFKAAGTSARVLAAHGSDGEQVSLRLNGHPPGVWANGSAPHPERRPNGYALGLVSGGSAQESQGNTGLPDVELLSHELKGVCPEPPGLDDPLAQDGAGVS
In short: (§3)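 Nonspecific binding defined with 1 µM ZM241385. Filtered on GF/B, scintillation counted. Ki by Cheng–Prusoff. Percent inhibition at 1 µM. Four experiments in triplicate.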

[4] = target: T5, Adenosine receptor A1 (Homo sapiens) (UniProt P30542); assay: Displacement of [3H]DPCPX from human A1AR expressed in CHO cell membranes at 1 uM measured after 90 mins by scintillation counting method relative to control
T5 sequence (whole entry): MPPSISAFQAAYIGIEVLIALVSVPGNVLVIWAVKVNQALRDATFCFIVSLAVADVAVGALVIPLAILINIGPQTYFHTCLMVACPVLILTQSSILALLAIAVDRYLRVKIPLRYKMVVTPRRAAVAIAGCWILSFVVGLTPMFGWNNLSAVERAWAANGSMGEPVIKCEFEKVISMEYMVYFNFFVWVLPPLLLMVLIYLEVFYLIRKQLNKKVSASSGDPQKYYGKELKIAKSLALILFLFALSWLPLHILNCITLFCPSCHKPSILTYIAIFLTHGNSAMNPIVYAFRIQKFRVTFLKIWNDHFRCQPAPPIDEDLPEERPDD
In short: (§4)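 Nonspecific binding with 1 µM DPCPX. GF/B filtration and scintillation counting. Ki by Cheng–Prusoff. Inhibition % at 1 µM. Four experiments in triplicate.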

[5] = target: T2, Adenosine receptor A2b (Homo sapiens); assay: Antagonist activity at human A2BR expressed in CHO cells assessed as inhibition of NECA-stimulated cAMP production at 1 uM by alphascreen assay relative to control; type: functional, cell-based
In short: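 Compounds added at 1 nM to 1 µM final, with percent inhibition read at 1 µM. AlphaScreen cAMP read-out. IC50 by sigmoid non-linear regression. Four independent experiments in triplicate.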

[6] = target: T5, Adenosine receptor A1 (Homo sapiens); assay: Inverse agonist activity at human A1AR expressed in CHO cells assessed as increase in forskolin-stimulated cAMP production by alphascreen assay relative to DPCPX; type: functional, cell-based
In short: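 Compounds at 1 nM to 1 µM. cAMP rise measured by AlphaScreen. EC50 from sigmoid fit. […] Four independent experiments in triplicate.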

Adenosine receptor A3 = target: T6, Adenosine receptor A3 (Homo sapiens, UniProt P0DMS8); assay: Displacement of [125I]ABMECA from human A3R expressed in CHO cell membranes measured after 120 mins by scintillation counting method; in short: as §1
T6 sequence (P0DMS8 whole entry): T1 sequence (whole entry)

Adenosine receptor A2a [7] = target: T4, Adenosine receptor A2a; assay: Antagonist activity at human A2AR expressed in CHO cells assessed as inhibition of CGS21680-stimulated cAMP production by alphascreen assay; type: functional, cell-based
Adenosine receptor A1 [8] = target: T7, Adenosine receptor A1 (Homo sapiens, UniProt P30542); assay: Inverse agonist activity at human A1AR expressed in CHO cells assessed as increase in forskolin-stimulated cAMP production by alphascreen assay; type: functional, cell-based
T7 sequence (P30542 whole entry): T5 sequence (whole entry)
In short: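 Compounds at 1 nM to 1 µM. cAMP rise measured by AlphaScreen. EC50 from sigmoid fit. Four independent experiments in triplicate.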

Adenosine receptor A1 [9] = target: T7, Adenosine receptor A1; assay: Displacement of [3H]DPCPX from human A1AR expressed in CHO cell membranes measured after 90 mins by scintillation counting method; in short: as §4
Adenosine receptor A2a [10] = target: T4, Adenosine receptor A2a; assay: Displacement of [3H]ZM241385 from human A2AR expressed in CHO cell membranes measured after 60 mins by scintillation counting method; in short: as §3
Mus musculus [11] = assay: Antinociceptive activity in CD-1 albino mouse model of oxaliplatin-induced neuropathic pain assessed as increase in licking latency at 0.1 to 0.3 mg/kg, po treated on day 15 post oxaliplatin treatment and measured at 30 to 60 mins post dose by cold plate test; type: functional, organism-based
In short: (§5)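 Male CD-1 mice (22–25 g) given oxaliplatin 2.4 mg/kg i.p. in 5% glucose on days 1-2, 5-9 and 12-14. On day 15, single oral dose (test compounds in 1% CMC). Cold plate at 4 °C, latency to paw licking or lifting, 60 s cut-off, read 15–60 min post dose. 10 mice/group in two sets. ANOVA with Bonferroni.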

Mus musculus [12] = assay: Antinociceptive activity in CD-1 albino mouse model of oxaliplatin-induced neuropathic pain assessed as increase in licking latency at 10 mg/kg, po treated on day 15 post oxaliplatin treatment and measured at 15 to 60 mins post dose in presence of nonspecific nAChR antagonist mecamylamine by cold plate test; type: functional, organism-based
In short: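 Oxaliplatin neuropathy in male CD-1 mice (2.4 mg/kg i.p., 10 injections, days 1-14). Day 15: mecamylamine 2 mg/kg i.p. or methyllycaconitine 6 mg/kg i.p. given 15 min before the oral dose. Cold plate (4 °C) licking/lifting latency with 60 s cut-off, measured over time after dosing. 10 mice/group, two sets.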

Mus musculus [13] = assay: Antinociceptive activity in CD-1 albino mouse model of oxaliplatin-induced neuropathic pain assessed as increase in licking latency at 10 mg/kg, po treated on day 15 post oxaliplatin treatment and measured at 15 to 60 mins post dose by cold plate test; type: functional, organism-based; in short: as §5
[14] = Half life in human plasma at 1 uM by LC-MS/MS analysis; type: ADME, cell-free
In short: (§6)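 Analyte spiked at 1 µM into human plasma or heparinized Sprague-Dawley male rat plasma (or PBS). Incubated at 37°C for 0, 30, 60, 120 min in triplicate. Internal standard added, centrifuged, dried, reconstituted. Quantified by LC-MS/MS (ESI negative, MRM) against a 0–1 µM calibration. Half-life from concentration-time profile.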

Adenosine receptor A1 [15] = target: T7, Adenosine receptor A1; assay: Antagonist activity at human A1AR expressed in CHO cells assessed as suppression of CCPA-induced inhibition of forskolin-stimulated cAMP production by alphascreen assay; type: functional, cell-based
In short: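 hA1 CHO cells in HBSS with HEPES, Ro 20-1724 (phosphodiesterase inhibitor), BSA and adenosine deaminase. Forskolin 5 µM with CCPA 1 nM. […] AlphaScreen detection. IC50 and Emax by sigmoid fit. Four independent experiments in triplicate.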

[16] = Half life in Sprague-Dawley rat plasma at 1 uM by LC-MS/MS analysis; type: ADME, cell-free; in short: as §6

SMILES	inhibition [1] [%]	Activity (CHO)	Efficacy [2] [%]	EC50 (Adenosine receptor A2b) [nM]	inhibition (Adenosine receptor A2a [3]) [%]	inhibition [5] [%]	Emax [6] [%]	EC50 (Adenosine receptor A1 [8]) [nM]	Ki (Adenosine receptor A1 [9]) [nM]	Ki (Adenosine receptor A2a [10]) [nM]	further results
N#Cc1c(N)nc(NCCO)c(C#N)c1-c1ccco1	17	inactive	1	> 1000	18	6	–	–	–	–	inhibition [4]: 20%
N#Cc1c(N)nc(SCc2cccnc2)c(C#N)c1-c1ccco1	–	inactive	1	> 1000	–	–	47	2.73	1.42	24	Ki (Adenosine receptor A3): 948 nM; IC50 (Adenosine receptor A2a [7]): 83 nM
N#Cc1c(Nc2ccc(I)cc2)nc(SCCO)c(C#N)c1-c1ccco1	8	inactive	1	> 1000	1	–	–	–	–	–	inhibition [4]: 10%
N#Cc1c(N)nc(SCc2cccc(C(=O)O)c2)c(C#N)c1-c1ccco1	–	inactive	1	> 1000	–	12	45	8.92	4.12	581	Ki (Adenosine receptor A3): 611 nM; Activity (Mus musculus [11]): Active
N#Cc1c(N)nc(NCCO)c(C#N)c1-c1cccnc1	8	inactive	1	> 1000	1	–	–	–	–	–	inhibition [4]: 1%
N#Cc1c(N)nc(SCCO)c(C#N)c1-c1ccco1	29	inactive	7	> 1000	27	33	83	128	57	–	–
Cn1c(=O)c2c(ncn2C)n(C)c1=O	–	–	–	–	–	–	–	–	–	–	Activity (Mus musculus [12]): inactive; Activity (Mus musculus [13]): Active
N#Cc1c(N)nc(SCc2ccncc2)c(C#N)c1-c1ccco1	–	inactive	14	> 1000	–	40	–	–	40	114	Ki (Adenosine receptor A3): 678 nM
CCOC(=O)C(C)c1cccc(C(=O)c2ccccc2)c1 (stereo unspecified)	–	–	–	–	–	–	–	–	–	–	half-life at 1 µM [14]: 1.67 h
N#Cc1c(NCc2ccccc2)nc(SCCO)c(C#N)c1-c1ccco1	14	inactive	3	> 1000	–	–	–	–	65	461	IC50 (Adenosine receptor A1 [15]): 76 nM
N#Cc1c(N)nc(SCCO)c(C#N)c1-c1ccoc1	34	inactive	32	852	19	38	39	58	19	–	–
N#Cc1c(NC2CC2)nc(SCCO)c(C#N)c1-c1ccco1	30	inactive	4	> 1000	30	–	–	–	89	–	IC50 (Adenosine receptor A1 [15]): 118 nM
CCOC(=O)[C@H](CCc1ccccc1)N[C@@H](C)C(=O)N1CCC[C@H]1C(=O)O	–	–	–	–	–	–	–	–	–	–	half-life at 1 µM [16]: 0.367 h
